Reference: ChEMBL document CHEMBL1914304 (J Med Chem, 2011)

Key:
HEK293 = assay: Cytotoxicity against human HEK293 cells after 72 hrs by luminescence assay; format: cell-based; details: hek293, 72 h
BJ = assay: Cytotoxicity against human BJ cells after 72 hrs by luminescence assay; format: cell-based
[1] = target: Sulfonylurea receptor 2, Kir6.2 (Homo sapiens, UniProt O60706+Q14654); assay: Inhibition of human kir6.2/SUR2A ion channel coexpressed in human HEK293 cells after 5 mins by patch clamp assay; format: cell-based
Procedure, shortened: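 Human KCNJ11 (Kir6.2) and SUR2A were co-expressed in HEK293 cells to give the ATP-sensitive current IKATP. The assay was run at room temperature by automated parallel patch clamp, with dose-response at 0.2, 0.6, 1.6 and 5 µM. Exposure was 5 min per concentration, with each concentration in two cells (n ≥ 2).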

[2] = Solubility of the compound in phosphate buffered saline by UV spectrophotometry; format: physicochemical
Raji = assay: Cytotoxicity against human Raji cells after 72 hrs by luminescence assay; format: cell-based
HepG2 = assay: Cytotoxicity against human HepG2 cells after 72 hrs by luminescence assay; format: cell-based; details: hepg2, 72 h
[3] = target: T1, Sodium channel protein type 5 subunit alpha (Homo sapiens, UniProt Q14524); assay: Inhibition of human cloned Nav1.5 channel expressed in chinese hamster CHO cells assessed as tonic inhibition after 5 mins by patch clamp assay; format: cell-based
[4] = Chemical stability in simulated gastric fluid at pH 2 over 24 hrs; format: physicochemical; details: simulated gi fluid, pH 2, 24 h
Plasma = assay: Metabolic stability in mouse plasma over 24 hrs; format: ADME, cell-free
[5] = target: T1, Sodium channel protein type 5 subunit alpha; assay: Inhibition of human cloned Nav1.5 channel expressed in chinese hamster CHO cells assessed as phasic inhibition after 5 mins by patch clamp assay; format: cell-based
[6] = Chemical stability in simulated gastric fluid at pH 5 over 24 hrs; format: physicochemical; details: simulated gi fluid, pH 5, 24 h
[7] = target: Voltage-gated inwardly rectifying potassium channel KCNH2 (Homo sapiens, UniProt Q12809); assay: Inhibition of human cloned ERG channel expressed in chinese hamster CHO cells after 5 mins by patch clamp assay; format: cell-based
[8] = Selectivity ratio of EC50 for human HepG2 cells to EC50 for Plasmodium falciparum
Plasmodium falciparum [9] = assay: Antimalarial activity against erythrocytic stage of chloroquine-resistant Plasmodium falciparum K1 after 72 hrs by spectrophotometry; format: functional, organism-based; details: K1, 72 h
hERG = assay: Therapeutic index, ratio of IC50 for human ERG expressed in CHO cells to EC50 for chloroquine-resistant Plasmodium falciparum K1; format: cell-based; details: hamster, CHO cells expressing human ERG; read-out: Ratio IC50/EC50
Plasmodium falciparum [10] = assay: Antimalarial activity against erythrocytic stage of chloroquine-sensitive Plasmodium falciparum 3D7 after 72 hrs by spectrophotometry; format: functional, organism-based; details: 3D7, 72 h

T1 sequence (Q14524 whole entry): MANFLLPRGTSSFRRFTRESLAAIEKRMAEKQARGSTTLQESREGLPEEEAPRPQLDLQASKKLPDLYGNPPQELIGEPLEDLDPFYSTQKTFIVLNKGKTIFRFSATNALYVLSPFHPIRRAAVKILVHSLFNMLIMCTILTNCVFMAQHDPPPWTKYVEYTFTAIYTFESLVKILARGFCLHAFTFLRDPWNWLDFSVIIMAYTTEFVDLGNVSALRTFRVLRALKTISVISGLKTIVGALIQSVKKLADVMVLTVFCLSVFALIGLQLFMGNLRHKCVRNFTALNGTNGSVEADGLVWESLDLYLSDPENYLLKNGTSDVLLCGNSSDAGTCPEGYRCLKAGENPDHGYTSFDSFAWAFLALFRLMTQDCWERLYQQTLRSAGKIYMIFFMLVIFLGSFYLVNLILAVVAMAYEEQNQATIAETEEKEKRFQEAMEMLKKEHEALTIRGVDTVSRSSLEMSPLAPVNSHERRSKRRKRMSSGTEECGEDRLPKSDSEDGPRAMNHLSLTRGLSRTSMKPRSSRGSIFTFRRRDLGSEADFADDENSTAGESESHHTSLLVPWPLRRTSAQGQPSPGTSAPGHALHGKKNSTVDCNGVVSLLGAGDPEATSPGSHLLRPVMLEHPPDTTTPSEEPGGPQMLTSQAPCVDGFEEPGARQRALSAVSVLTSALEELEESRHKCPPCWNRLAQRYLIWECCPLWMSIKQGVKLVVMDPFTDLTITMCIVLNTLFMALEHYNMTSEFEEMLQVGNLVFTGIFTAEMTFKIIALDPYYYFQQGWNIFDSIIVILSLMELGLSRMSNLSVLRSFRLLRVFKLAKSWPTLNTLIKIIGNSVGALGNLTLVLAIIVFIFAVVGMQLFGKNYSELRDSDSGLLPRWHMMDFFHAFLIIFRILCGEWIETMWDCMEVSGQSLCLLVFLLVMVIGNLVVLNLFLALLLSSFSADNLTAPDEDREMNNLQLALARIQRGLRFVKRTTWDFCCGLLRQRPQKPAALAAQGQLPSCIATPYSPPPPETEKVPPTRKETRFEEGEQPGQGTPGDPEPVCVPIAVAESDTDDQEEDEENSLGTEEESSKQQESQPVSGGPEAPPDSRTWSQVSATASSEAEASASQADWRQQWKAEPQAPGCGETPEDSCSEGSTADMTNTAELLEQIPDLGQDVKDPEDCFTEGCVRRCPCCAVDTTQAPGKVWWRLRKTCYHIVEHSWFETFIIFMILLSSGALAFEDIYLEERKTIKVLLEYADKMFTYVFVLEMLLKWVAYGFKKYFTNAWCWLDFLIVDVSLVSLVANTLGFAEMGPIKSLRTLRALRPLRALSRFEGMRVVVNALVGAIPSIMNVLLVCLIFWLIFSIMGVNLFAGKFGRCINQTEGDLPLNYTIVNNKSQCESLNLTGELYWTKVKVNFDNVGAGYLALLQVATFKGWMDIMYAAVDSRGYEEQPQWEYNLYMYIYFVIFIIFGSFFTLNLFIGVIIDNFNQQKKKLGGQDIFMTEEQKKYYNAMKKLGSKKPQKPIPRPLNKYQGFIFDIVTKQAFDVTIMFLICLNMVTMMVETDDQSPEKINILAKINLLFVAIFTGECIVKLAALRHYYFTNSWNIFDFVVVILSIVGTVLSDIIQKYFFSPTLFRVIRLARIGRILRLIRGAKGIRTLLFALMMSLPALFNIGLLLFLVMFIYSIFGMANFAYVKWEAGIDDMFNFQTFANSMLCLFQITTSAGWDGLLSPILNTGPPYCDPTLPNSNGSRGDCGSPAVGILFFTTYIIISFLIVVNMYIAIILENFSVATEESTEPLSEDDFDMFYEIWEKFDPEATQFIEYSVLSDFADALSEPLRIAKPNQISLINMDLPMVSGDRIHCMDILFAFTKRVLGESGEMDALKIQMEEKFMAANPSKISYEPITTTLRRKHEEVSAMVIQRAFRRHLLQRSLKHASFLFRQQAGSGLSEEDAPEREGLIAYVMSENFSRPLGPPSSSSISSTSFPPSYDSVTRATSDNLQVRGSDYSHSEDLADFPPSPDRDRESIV
Sulfonylurea receptor 2, Kir6.2, sequence (Q14654 whole entry): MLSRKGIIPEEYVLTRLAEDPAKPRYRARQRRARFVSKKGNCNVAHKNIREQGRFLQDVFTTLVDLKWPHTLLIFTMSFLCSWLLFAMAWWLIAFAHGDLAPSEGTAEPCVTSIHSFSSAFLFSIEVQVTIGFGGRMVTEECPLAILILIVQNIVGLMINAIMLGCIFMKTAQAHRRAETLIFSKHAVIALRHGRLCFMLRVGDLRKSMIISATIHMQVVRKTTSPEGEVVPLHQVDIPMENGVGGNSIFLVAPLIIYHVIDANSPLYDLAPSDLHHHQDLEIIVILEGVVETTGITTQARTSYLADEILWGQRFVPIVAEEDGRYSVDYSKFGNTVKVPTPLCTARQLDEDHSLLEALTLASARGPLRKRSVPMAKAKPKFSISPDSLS
Sulfonylurea receptor 2, Kir6.2, sequence (O60706 whole entry): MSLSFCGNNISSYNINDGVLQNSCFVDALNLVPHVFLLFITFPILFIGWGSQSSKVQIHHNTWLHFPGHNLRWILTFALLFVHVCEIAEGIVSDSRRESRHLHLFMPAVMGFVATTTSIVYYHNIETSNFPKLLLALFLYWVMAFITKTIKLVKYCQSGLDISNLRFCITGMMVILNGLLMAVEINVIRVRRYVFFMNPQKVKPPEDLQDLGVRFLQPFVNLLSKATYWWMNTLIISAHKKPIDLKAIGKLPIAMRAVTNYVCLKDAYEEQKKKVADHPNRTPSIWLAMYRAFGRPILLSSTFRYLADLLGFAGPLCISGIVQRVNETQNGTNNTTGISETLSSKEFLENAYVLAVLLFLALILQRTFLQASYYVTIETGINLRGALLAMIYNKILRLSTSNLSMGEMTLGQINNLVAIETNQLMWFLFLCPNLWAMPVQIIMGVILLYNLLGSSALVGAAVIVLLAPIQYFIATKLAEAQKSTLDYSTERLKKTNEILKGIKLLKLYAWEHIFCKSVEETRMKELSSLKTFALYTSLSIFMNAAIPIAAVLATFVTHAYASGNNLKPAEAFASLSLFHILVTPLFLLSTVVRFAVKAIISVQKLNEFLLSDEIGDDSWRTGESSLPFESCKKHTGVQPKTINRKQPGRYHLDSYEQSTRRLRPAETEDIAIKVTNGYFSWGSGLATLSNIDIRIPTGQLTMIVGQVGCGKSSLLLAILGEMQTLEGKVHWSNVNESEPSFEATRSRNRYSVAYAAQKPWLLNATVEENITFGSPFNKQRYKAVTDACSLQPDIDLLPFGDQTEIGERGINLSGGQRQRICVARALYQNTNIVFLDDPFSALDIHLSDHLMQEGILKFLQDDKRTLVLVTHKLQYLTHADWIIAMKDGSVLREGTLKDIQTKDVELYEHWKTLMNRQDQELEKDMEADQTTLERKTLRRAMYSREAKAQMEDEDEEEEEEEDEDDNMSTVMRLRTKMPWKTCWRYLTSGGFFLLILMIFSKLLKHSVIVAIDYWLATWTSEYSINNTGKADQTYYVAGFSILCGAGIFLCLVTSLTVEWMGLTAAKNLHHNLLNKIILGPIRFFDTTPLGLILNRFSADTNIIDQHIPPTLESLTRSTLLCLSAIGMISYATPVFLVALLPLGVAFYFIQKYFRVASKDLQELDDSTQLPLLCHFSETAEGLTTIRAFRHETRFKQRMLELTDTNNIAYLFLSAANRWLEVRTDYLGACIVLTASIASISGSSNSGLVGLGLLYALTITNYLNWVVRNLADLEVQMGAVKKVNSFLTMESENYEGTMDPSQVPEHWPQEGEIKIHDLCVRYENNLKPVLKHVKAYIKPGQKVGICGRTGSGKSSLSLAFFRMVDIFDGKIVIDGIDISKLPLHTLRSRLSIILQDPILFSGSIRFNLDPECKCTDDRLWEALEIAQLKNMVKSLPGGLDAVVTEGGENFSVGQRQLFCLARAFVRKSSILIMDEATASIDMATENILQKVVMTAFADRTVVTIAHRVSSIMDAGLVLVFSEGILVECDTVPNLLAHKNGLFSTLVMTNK
Voltage-gated inwardly rectifying potassium channel KCNH2, sequence (Q12809 whole entry): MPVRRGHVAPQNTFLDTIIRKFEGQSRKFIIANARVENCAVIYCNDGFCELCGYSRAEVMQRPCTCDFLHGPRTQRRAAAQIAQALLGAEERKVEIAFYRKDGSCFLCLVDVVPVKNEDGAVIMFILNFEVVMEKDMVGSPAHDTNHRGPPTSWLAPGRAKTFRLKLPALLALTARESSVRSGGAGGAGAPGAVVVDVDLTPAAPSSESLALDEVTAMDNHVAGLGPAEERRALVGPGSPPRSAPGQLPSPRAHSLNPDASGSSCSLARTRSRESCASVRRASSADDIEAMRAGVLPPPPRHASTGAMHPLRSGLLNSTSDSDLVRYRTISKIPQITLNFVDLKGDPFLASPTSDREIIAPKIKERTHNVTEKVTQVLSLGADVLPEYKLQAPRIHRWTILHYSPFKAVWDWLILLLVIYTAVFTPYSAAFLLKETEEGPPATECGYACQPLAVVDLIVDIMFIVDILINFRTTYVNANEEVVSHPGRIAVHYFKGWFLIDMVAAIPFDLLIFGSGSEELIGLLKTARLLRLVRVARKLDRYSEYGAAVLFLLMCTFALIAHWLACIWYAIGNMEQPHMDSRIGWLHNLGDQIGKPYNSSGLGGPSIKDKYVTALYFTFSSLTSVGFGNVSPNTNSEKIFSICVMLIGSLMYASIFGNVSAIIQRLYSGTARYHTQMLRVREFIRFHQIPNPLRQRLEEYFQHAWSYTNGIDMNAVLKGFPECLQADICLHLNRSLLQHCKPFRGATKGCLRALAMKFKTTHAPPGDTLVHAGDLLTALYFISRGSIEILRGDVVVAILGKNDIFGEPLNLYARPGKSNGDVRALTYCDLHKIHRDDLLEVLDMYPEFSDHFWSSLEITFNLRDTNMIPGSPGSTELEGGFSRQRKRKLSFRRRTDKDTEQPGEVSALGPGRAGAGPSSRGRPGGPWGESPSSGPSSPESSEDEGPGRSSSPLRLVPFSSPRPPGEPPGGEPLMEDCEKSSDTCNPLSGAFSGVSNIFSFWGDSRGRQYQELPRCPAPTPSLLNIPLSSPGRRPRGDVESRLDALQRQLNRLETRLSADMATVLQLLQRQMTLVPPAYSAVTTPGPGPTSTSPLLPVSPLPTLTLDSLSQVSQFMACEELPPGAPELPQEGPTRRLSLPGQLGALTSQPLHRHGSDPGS

Structure (SMILES) | Activity (HEK293) | Activity (BJ) | IC50 [1] [µM] | solubility [2] [µM] | Activity (Raji) | Activity (HepG2) | IC50 [3] [µM] | Stability [4] | Stability (Plasma) | IC50 [5] [µM] | Stability [6] | IC50 [7] [µM] | selectivity ratio [8] | EC50 (Plasmodium falciparum [9]) [µM] | selectivity ratio (hERG) | EC50 (Plasmodium falciparum [10]) [µM]
Cl.O=C(CCc1ccccc1)c1ccccc1OCC(O)CN1CCC(c2ccccc2)CC1 (racemic) | Non-toxic | Non-toxic | > 5 | 7.27 | Non-toxic | Non-toxic | > 5 | Stable | Stable | > 5 | Stable | – | – | – | – | –
Cc1ccc(N2CCN(CC(O)COc3ccccc3C(=O)CCc3ccccc3)CC2)cc1.Cl (racemic) | Non-toxic | Non-toxic | > 5 | – | Non-toxic | Non-toxic | > 5 | – | – | > 5 | – | 4.31 | – | – | – | –
Cl.O=C(CCc1ccccc1)c1ccccc1OCC(O)CN1CCN(C(c2ccccc2)c2ccccc2)CC1 (racemic) | Non-toxic | Non-toxic | – | 0.2 | Non-toxic | Non-toxic | – | Stable | Stable | – | Stable | 2.6 | > 10 | 0.1 | 26 | 0.06
Cl.O=C(CCc1ccc(F)cc1)c1ccccc1OCC(O)CN1CCN(C(c2ccccc2)c2ccccc2)CC1 (racemic) | Non-toxic | Non-toxic | – | – | Non-toxic | Non-toxic | – | – | – | – | – | – | > 10 | < 0.1 | – | < 0.1
